Assay results as given in ChEMBL document CHEMBL4270573, “Novel nicotinoyl pyrazoline derivates bearing N-methyl indole moiety as antitumor agents: Design, synthesis and evaluation” (Eur J Med Chem, 2018).

What was measured:
HeLa [1] = experiment: Cell cycle arrest in human HeLa cells assessed as accumulation at G2/M phase at 0.080 uM after 24 hrs by propidium iodide staining based flow cytometric analysis (reference value: 17.72%); format: functional
In short: (§1)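 HepG2 and HeLa cells were exposed to 0, 0.020, 0.040, 0.060, 0.080 or 0.10 µM for 6, 12 or 24 h. DNA content was stained with propidium iodide and analysed by flow cytometry to give the percentage of cells in G0/G1, S and G2/M phases; sub-G1 cells were also recorded.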

Mus musculus [2] = experiment: Hepatotoxicity in nude mouse xenografted with human HeLa cells assessed as edema in liver at 10 to 20 mg/kg, ip after 14 days by hematoxylin and eosin staining based microscopic analysis; format: toxicity, organism-based; conditions: in vivo, 336 h
In short: (§2)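 HeLa xenograft nude mice with tumours near 100 mm³, randomised to four groups of 28 mice in total. Dosing was intraperitoneal: vehicle, CA-4 10 mg/kg, or test compound at 10 or 20 mg/kg, continued for 14 days. Heart, liver, kidney and spleen were then H&E-stained and examined for inflammatory infiltration, edema, necrosis and cell morphology.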

HeLa [3] = experiment: Cell cycle arrest in human HeLa cells assessed as accumulation at G0/G1 phase at 0.10 uM after 24 hrs by propidium iodide staining based flow cytometric analysis (reference value: 66.26%); format: functional; in short: as §1
HepG2 [4] = experiment: Induction of apoptosis in human HepG2 cells assessed as late apoptotic cells at 0.080 uM after 24 hrs by Annexin V-FITC/propidium iodide staining based flow cytometric analysis (reference value: 2.93%); format: functional
In short: (§3)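 HepG2 and HeLa cells were exposed to 0, 0.02, 0.040, 0.060, 0.080 and 0.10 µM for 6, 12 and 24 h. Cells were double-stained with Annexin V-FITC/PI and read by flow cytometry. Apoptotic rate was the percentage of FITC-positive cells, counting early plus late apoptotic.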

[5] = Cytotoxicity against HEK293T cells assessed as reduction in cell viability after 48 hrs by MTT assay; format: cell-based, HEK-293T; conditions: human
HeLa [6] = experiment: Induction of apoptosis in human HeLa cells assessed as early apoptotic cells at 0.040 uM after 24 hrs by Annexin V-FITC/propidium iodide staining based flow cytometric analysis (reference value: 6.17%); format: functional; in short: as §3
HeLa [7] = experiment: Induction of apoptosis in human HeLa cells assessed as viable cells at 0.080 uM after 24 hrs by Annexin V-FITC/propidium iodide staining based flow cytometric analysis (reference value: 88.6%); format: functional; conditions: read-out: Activity; in short: as §3
[8] = Inhibition of porcine brain tubulin polymerization measured over 30 mins; design: species or system Sus scrofa
Mus musculus [9] = experiment: Toxicity in nude mouse xenografted with human HeLa cells assessed as morphological changes in spleen cells at 10 to 20 mg/kg, ip after 14 days by hematoxylin and eosin staining based microscopic analysis; format: organism-based; conditions: in vivo, 336 h
Mus musculus [10] = experiment: Nephrotoxicity in nude mouse xenografted with human HeLa cells assessed as edema in kidney at 10 to 20 mg/kg, ip after 14 days by hematoxylin and eosin staining based microscopic analysis; format: toxicity, organism-based; conditions: in vivo, 336 h
HeLa [11] = experiment: Cell cycle arrest in human HeLa cells assessed as accumulation at S phase at 0.040 uM after 24 hrs by propidium iodide staining based flow cytometric analysis (reference value: 17.46%); format: functional; in short: as §1
HeLa [12] = experiment: Induction of apoptosis in human HeLa cells assessed as necrotic cells at 0.080 uM after 24 hrs by Annexin V-FITC/propidium iodide staining based flow cytometric analysis (reference value: 0.242%); format: functional; in short: as §3
Mus musculus [13] = experiment: Toxicity in nude mouse xenografted with human HeLa cells assessed as cellular inflammatory infiltration in spleen at 10 to 20 mg/kg, ip after 14 days by hematoxylin and eosin staining based microscopic analysis; format: organism-based; conditions: in vivo, 336 h
HepG2 [14] = experiment: Induction of apoptosis in human HepG2 cells assessed as necrotic cells at 0.060 uM after 24 hrs by Annexin V-FITC/propidium iodide staining based flow cytometric analysis (reference value: 0.270%); format: functional; in short: as §3
HeLa [15] = experiment: Growth inhibition of human HeLa cells after 48 hrs by MTT assay; format: functional
In short: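 Proliferation read-out; GI50 taken as the concentration giving 50% reduction of cancer cell proliferation.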

HeLa [16] = experiment: Induction of apoptosis in human HeLa cells assessed as necrotic cells at 0.020 uM after 24 hrs by Annexin V-FITC/propidium iodide staining based flow cytometric analysis (reference value: 0.242%); format: functional; in short: as §3
HeLa [17] = experiment: Induction of apoptosis in human HeLa cells assessed as necrotic cells at 0.040 uM after 24 hrs by Annexin V-FITC/propidium iodide staining based flow cytometric analysis (reference value: 0.242%); format: functional; in short: as §3
[18] = Selectivity index, ratio of CC50 for HEK293T cells to GI50 for human MCF7 cells; format: toxicity; conditions: HEK293T cells and MCF7 cells, read-out: Selectivity Index
In short: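 Ratio CC50/GI50: CC50 is the concentration reducing non-tumour 293T cell proliferation by 50%; GI50 is the concentration reducing cancer cell proliferation by 50%.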

HepG2 [19] = experiment: Induction of apoptosis in human HepG2 cells assessed as necrotic cells at 0.080 uM after 24 hrs by Annexin V-FITC/propidium iodide staining based flow cytometric analysis (reference value: 0.270%); format: functional; in short: as §3
HepG2 [20] = experiment: Induction of apoptosis in human HepG2 cells assessed as early apoptotic cells at 0.080 uM after 24 hrs by Annexin V-FITC/propidium iodide staining based flow cytometric analysis (reference value: 2.31%); format: functional; in short: as §3
HeLa [21] = experiment: Cell cycle arrest in human HeLa cells assessed as accumulation at G2/M phase at 0.020 uM after 24 hrs by propidium iodide staining based flow cytometric analysis (reference value: 17.72%); format: functional; in short: as §1
HepG2 [22] = experiment: Cell cycle arrest in human HepG2 cells assessed as accumulation at S phase at 0.080 uM after 24 hrs by propidium iodide staining based flow cytometric analysis (reference value: 20.40%); format: functional; in short: as §1
Mus musculus [23] = experiment: Hepatotoxicity in nude mouse xenografted with human HeLa cells assessed as cellular inflammatory infiltration in liver at 10 to 20 mg/kg, ip after 14 days by hematoxylin and eosin staining based microscopic analysis; format: toxicity, organism-based; conditions: in vivo, 336 h; in short: as §2
HepG2 [24] = experiment: Induction of apoptosis in human HepG2 cells assessed as necrotic cells at 0.040 uM after 24 hrs by Annexin V-FITC/propidium iodide staining based flow cytometric analysis (reference value: 0.270%); format: functional; in short: as §3
HepG2 [25] = experiment: Induction of apoptosis in human HepG2 cells assessed as early apoptotic cells at 0.060 uM after 24 hrs by Annexin V-FITC/propidium iodide staining based flow cytometric analysis (reference value: 2.31%); format: functional; in short: as §3
Mus musculus [26] = experiment: Toxicity in nude mouse xenografted with human HeLa cells assessed as edema in spleen at 10 to 20 mg/kg, ip after 14 days by hematoxylin and eosin staining based microscopic analysis; format: organism-based; conditions: in vivo, 336 h
HepG2 [27] = experiment: Cell cycle arrest in human HepG2 cells assessed as accumulation at G0/G1 phase at 0.040 uM after 24 hrs by propidium iodide staining based flow cytometric analysis (reference value: 55.63%); format: functional; in short: as §1
HeLa [28] = experiment: Cell cycle arrest in human HeLa cells assessed as accumulation at G0/G1 phase at 0.020 uM after 24 hrs by propidium iodide staining based flow cytometric analysis (reference value: 66.26%); format: functional; in short: as §1
HeLa [29] = experiment: Cell cycle arrest in human HeLa cells assessed as accumulation at G2/M phase at 0.10 uM after 24 hrs by propidium iodide staining based flow cytometric analysis (reference value: 17.72%); format: functional; in short: as §1

IC50 [8]: 1600 nM | GI50 (HeLa [15]): 34 nM
SMILES: COc1cccc(C2=NN(C(=O)c3ccc(C)nc3)C(c3cn(C)c4ccc(OC)cc34)C2)c1 (centres undefined)
Activity (HeLa [1]): 71.2% | Activity (Mus musculus [2]): Non-Toxic | Activity (HeLa [3]): 6.19% | Activity (HepG2 [4]): 6.01% | CC50 at 48 h [5]: > 300000 nM | Activity (HeLa [6]): 11% | viability at 0.08 µM (HeLa [7]): 61.8% | Activity (Mus musculus [9]): Non-Toxic | Activity (Mus musculus [10]): Non-Toxic | Activity (HeLa [11]): 7.43% | Activity (HeLa [12]): 1.02% | Activity (Mus musculus [13]): Non-Toxic | Activity (HepG2 [14]): 1.45% | Activity (HeLa [16]): 0.12% | Activity (HeLa [17]): 0.512% | selectivity ratio [18]: 3 to 10 | Activity (HepG2 [19]): 2.95% | Activity (HepG2 [20]): 9.61% | Activity (HeLa [21]): 21.23% | Activity (HepG2 [22]): 28.38% | Activity (Mus musculus [23]): Non-Toxic | Activity (HepG2 [24]): 2.2% | Activity (HepG2 [25]): 7.94% | Activity (Mus musculus [26]): Non-Toxic | Activity (HepG2 [27]): 28.39% | Activity (HeLa [28]): 66.95% | Activity (HeLa [29]): 61.12%
